Measurements: paper PMC11729038 (Bioorganic & medicinal chemistry letters, 2024)
Values belong to the compound of their own block, whether it stands above or below them.

Key:
human AANAT enzyme = conditions: cited from earlier work
AANAT = AANAT (Ovis aries, UniProt Q29495); assay: AANAT enzymatic; format: biochemical, Ovis aries (sheep); conditions: for Fold less potent than 1 (AANAT IC50): relative to compound 1; for Inhibition of AANAT at 10 μM test compound concentration: sheep AANAT
[1] = cited from earlier work
[2] = Reaction of electrophiles with CoASH, adduct formation monitored by LC-MS; format: physicochemical; conditions: for kforward, reaction with CoASH: 25 °C, pH 7.5 phosphate buffer, 2 mM each of CoASH and electrophile, 1 mM TCEP, 5% MeOH, same with and without 1.2 μM AANAT
Procedure, shortened: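 Uncatalyzed electrophile–CoASH reactions contained 5% MeOH for electrophile dissolution. CoASH adduct formation was followed over time by LC-MS. Rate constants came from global kinetic fitting of product accumulation. Upper and lower bounds were set within a 0.83 relative error threshold.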

melatonin receptors = conditions: cited from earlier work
sheep AANAT enzyme = conditions: truncated bisubstrate inhibitor versus 2; cited from earlier work

Chain of AANAT (Q29495 whole entry): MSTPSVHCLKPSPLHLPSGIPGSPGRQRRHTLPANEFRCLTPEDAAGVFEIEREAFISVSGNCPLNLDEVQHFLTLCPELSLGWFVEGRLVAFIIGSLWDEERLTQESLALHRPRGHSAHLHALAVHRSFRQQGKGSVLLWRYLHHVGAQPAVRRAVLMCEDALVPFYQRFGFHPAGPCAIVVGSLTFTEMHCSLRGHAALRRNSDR

SMILES: C=CC(=O)NCCc1csc2ccc(OC)cc12 [Compound 7]
Fold less potent than bromoacetyl analog 5 (reported IC50) (human AANAT enzyme): 40 X

Fold less potent than 1 (AANAT IC50) (AANAT): 6 X
SMILES: O=C(CBr)NCCCc1c[nH]c2ccccc12 [Compound 9]

SMILES: CC(C)(CO[P@@](=O)(O)O[P@@](=O)(O)OC[C@H]1O[C@@H](n2cnc3c(N)ncnc32)[C@H](O)[C@@H]1OP(=O)(O)O)[C@@H](O)C(=O)NCCC(=O)NCCSCC(=O)NCCc1c[nH]c2ccccc12 [Compound 2]
Cell permeability [1]: poor cell permeability

Inhibition of AANAT at 10 μM test compound concentration (AANAT): inactive
SMILES: C=CS(=O)(=O)NCCc1c[nH]c2ccccc12 [Compound 13]
kforward, reaction with CoASH [2]: 0.00183 M⁻¹ s⁻¹

Inhibition of AANAT at 10 μM test compound concentration (AANAT): inactive
SMILES: C=CC(=O)NCCc1c[nH]c2ccccc12 [Compound 11]
kforward, reaction with CoASH [2]: 0.000146 M⁻¹ s⁻¹

SMILES: C=CC(=O)NCc1c[nH]c2ccccc12 [Compound 10]
kforward, reaction with CoASH [2]: 0.00026 M⁻¹ s⁻¹ | Reaction rate with CoASH at pH 6.8 relative to pH 7.5 ([2]; pH 6.8, in the presence of enzyme): several times slower than at pH 7.5

Fold less potent than 1 (AANAT IC50) (AANAT): 6 X
SMILES: O=C(CBr)NCc1c[nH]c2ccccc12 [Compound 8]

SMILES: O=C(CBr)NCCc1csc2ccc(O)cc12 [Compound 6]
Selectivity against melatonin receptors (melatonin receptors): lack selectivity

SMILES: O=C(CBr)NCCc1c[nH]c2ccccc12 [Compound 1, bromoacetyltryptamine, reference compound]
Second order rate constant, reaction with CoASH ([2]; pH 6.8, absence of AANAT): 0.0218 M⁻¹ s⁻¹ | Effect of AANAT on rate of reaction with CoASH ([2]; pH 7.5): the same in the presence and absence of AANAT | Selectivity against melatonin receptors (melatonin receptors): lack selectivity

SMILES: CC(C)(COP(=O)(O)OP(=O)(O)OC[C@H]1O[C@@H](n2cnc3c(N)ncnc32)[C@H](O)[C@@H]1OP(=O)(O)O)[C@@H](O)C(=O)NCCC(=O)NCCSC(=O)NCCc1c[nH]c2ccccc12 [Compound 3a]
Fold less potent than 2 (reported) (sheep AANAT enzyme): 4 X

Inhibition of AANAT at 10 μM test compound concentration (AANAT): inactive
SMILES: C=CS(=O)(=O)NCc1c[nH]c2ccccc12 [Compound 12]
kforward, reaction with CoASH [2]: 0.00435 M⁻¹ s⁻¹
